Results on four compounds are retold here after ChEMBL document CHEMBL4364271, “Unveiling the Importance of Amide Protons in CSP:ComD Interactions in Streptococcus pneumoniae” (ACS Med Chem Lett, 2019).

Data set [1] in a line: Metabolic stability in aqueous ammonium carbonate solution assessed as trypsin/chymotrypsin (unknown origin)-mediated drug degradation by measuring half life at 0.05 ug/ml incubated in shaking conditions in presence of trypsin/chymotrpsin and measured for 48 hrs by RP-HPLC analysis. The format is ADME. To be noted: human.
Data set [2] in a line: Metabolic stability in human plasma at 0.33 mM measured for 3 hrs by RP-HPLC analysis. Conditions: 330 µM. Type of data set: ADME, cell-free.
Data set [3] can be described thus: Antagonist activity at ComD1 receptor in Streptococcus pneumoniae D39 harboring pcomX/lacZ reporter gene assessed as inhibiton of CSP1-stimulated maximum signal preincubated for 30 mins followed by 50 nM CSP1 addition by ONPG based beta-galactosidase assay. An outline of the steps:
(§1)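 Comx-lacZ β-gal reporter inhibition in D39 (ComD1, CSP1 50 nM) or TIGR4 (ComD2, CSP2 250 nM). Peptides tested over a range of concentrations against the stimulating CSP. Miller units normalized to CSP alone. IC50 given with 95% confidence interval.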

Data set [4] can be described thus: Antagonist activity at ComD2 receptor in Streptococcus pneumoniae TIGR4 harboring pcomX/lacZ reporter gene assessed as inhibition of CSP2-stimulated maximum signal preincubated for 30 mins followed by 250 nM native CSP2 addition by ONPG based beta-galactosidase assay. Summed up:
as §1

Data set [5] is described as follows: Agonist activity at ComD1 receptor in Streptococcus pneumoniae D39 harboring pcomX/lacZ reporter gene incubated for 30 mins by ONPG based beta-galactosidase assay. Summed up: (§2)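 Dose-response in wild-type lacZ reporter strains (comX promoter; D39 for ComD1, TIGR4 for ComD2) producing native CSP. Peptides tested over a range of concentrations. β-gal read-out (Miller units) normalized to native CSP. EC50 reported with 95% confidence interval.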
On the technique in general: A reporter such as luciferase makes a cellular process visible.

Data set [6] deals with Streptococcus pneumoniae TIGR4. Put plainly: Agonist activity at ComD2 receptor in Streptococcus pneumoniae TIGR4 harboring pcomX/lacZ reporter gene at 10 uM incubated for 30 mins by ONPG based beta-galactosidase assay relative to native CSP2. An outline of the steps: (§3)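 Single-dose screen of synthetic peptide at 10 μM in wild-type reporter strains (D39 for ComD1, TIGR4 for ComD2) producing their own CSP and carrying lacZ under the comX promoter. β-gal activity in Miller units normalized to native CSP (CSP1 or CSP2, 100%); DMSO 0%. Triplicates over three separate trials.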

Data set [7] in a line: Metabolic stability in human plasma assessed as half-life at 0.33 mM measured for 3 hrs by RP-HPLC analysis. The format is ADME, cell-free.
The test system of data set [8] is Streptococcus pneumoniae D39. Briefly: Agonist activity at ComD1 receptor in Streptococcus pneumoniae D39 harboring pcomX/lacZ reporter gene at 10 uM incubated for 30 mins by ONPG based beta-galactosidase assay relative to native CSP1. Summed up:
as §3

The nature of data set [9]: Agonist activity at ComD2 receptor in Streptococcus pneumoniae TIGR4 harboring pcomX/lacZ reporter gene incubated for 30 mins by ONPG based beta-galactosidase assay. Summed up:
as §2

pEC50, pIC50: −log10 of the molar value. Active and inactive are the calls of the source. The calls are words filed in the database; no cut-off is given here. Non-standard residues stand in square brackets, D forms with d. Residues, ends and D or L forms follow the SMILES beside them. NMeF = CN[C@@H](Cc1ccccc1)C(=O)O; NMeQ = CN[C@@H](CCC(N)=O)C(=O)O; NMeK = CN[C@@H](CCCCN)C(=O)O

For the compound `CC[C@H](C)[C@H](NC(=O)[C@H](CCCNC(=N)N)NC(=O)[C@H](CCSC)NC(=O)[C@H](C)N)C(=O)N[C@@H](CO)C(=O)N[C@@H](CCCNC(=N)N)C(=O)N[C@H](C(=O)N[C@H](C(=O)N[C@@H](CC(C)C)C(=O)N[C@H](CC(=O)O)C(=O)N[C@@H](Cc1ccccc1)C(=O)N[C@@H](CC(C)C)C(=O)N(C)[C@@H](Cc1ccccc1)C(=O)N[C@@H](CC(C)C)C(=O)N[C@@H](CCCNC(=N)N)C(=O)N[C@@H](CCCCN)C(=O)N[C@@H](CCCCN)C(=O)O)[C@@H](C)CC)[C@@H](C)CC`, the half-life at 0.05 ug/ml in [1] was 4 h. In addition, the Stability entry in data set [2] is “Unstable”. Further, the pIC50 in data set [3] was less than 6.00; in data set [4], 7.19.
Compound `CC[C@H](C)[C@H](NC(=O)[C@H](Cc1ccccc1)NC(=O)[C@H](CC(=O)O)NC(=O)[C@H](CCCNC(=N)N)NC(=O)[C@H](Cc1ccccc1)NC(=O)[C@H](Cc1ccccc1)NC(=O)[C@H](CCCCN)NC(=O)[C@H](CO)NC(=O)[C@H](CC(C)C)NC(=O)[C@H](CCCNC(=N)N)NC(=O)[C@H](CCSC)NC(=O)[C@@H](N)CCC(=O)O)C(=O)N[C@@H](CC(C)C)C(=O)N(C)[C@@H](CCC(N)=O)C(=O)N[C@@H](CCCNC(=N)N)C(=O)O` (H-EMRLSKFFRDFIL[NMeQ]R-OH) showed a pEC50 in data set [5] of 7.17. Moreover, the outcome in data set [6] was inactive. In data set [1], the half-life at 0.05 ug/ml is 6 h. Also, in [7], the half-life at 330 µM was 2 h. The same compound gave an Activity in [8] greater than 75%.
The matching figures for `CC[C@H](C)[C@H](NC(=O)[C@H](Cc1ccccc1)NC(=O)[C@H](CC(=O)O)NC(=O)[C@H](CCCNC(=N)N)NC(=O)[C@H](Cc1ccccc1)NC(=O)[C@H](Cc1ccccc1)N(C)C(=O)[C@H](CCCCN)NC(=O)[C@H](CO)NC(=O)[C@H](CC(C)C)NC(=O)[C@H](CCCNC(=N)N)NC(=O)[C@H](CCSC)NC(=O)[C@@H](N)CCC(=O)O)C(=O)N[C@@H](CC(C)C)C(=O)N[C@@H](CCC(N)=O)C(=O)N[C@@H](CCCNC(=N)N)C(=O)O` (H-EMRLSK[NMeF]FRDFILQR-OH): 6.55, “inactive”, greater than 48 h, less than 0.5 h and greater than 75%.
As for `CC[C@H](C)[C@H](NC(=O)[C@H](Cc1ccccc1)NC(=O)[C@H](CC(=O)O)NC(=O)[C@H](CCCNC(=N)N)NC(=O)[C@H](Cc1ccccc1)NC(=O)[C@H](Cc1ccccc1)NC(=O)[C@H](CCCCN)N(C)C(=O)[C@H](CO)NC(=O)[C@H](CC(C)C)NC(=O)[C@H](CCCNC(=N)N)NC(=O)[C@H](CCSC)NC(=O)[C@@H](N)CCC(=O)O)C(=O)N[C@@H](CC(C)C)C(=O)N[C@@H](CCC(N)=O)C(=O)N[C@@H](CCCNC(=N)N)C(=O)O` (H-EMRLS[NMeK]FFRDFILQR-OH), the results for the pEC50 in data set [5] and in [9] were 7.19 and less than 6.00, respectively. In addition, the result in [6] was inactive. For the same compound, the half-life at 0.05 ug/ml in [1] was greater than 48 h. For the same compound, in [7], the half-life at 330 µM was less than 0.5 h. The compound also displayed an Activity in data set [8] greater than 75%.

The term half-life denotes how long it takes for the measured level to halve. What is called pIC50 is −log10 of the IC50, conventionally taken in molar units. Broadly, the pEC50 is the EC50 on a negative log10 scale, so that one unit is a factor of ten. Higher therefore signals a small EC50.
